# Experimental data of several laboratories.
# Each line is one published result; the experiments were not run side by side.
# Target: Serine/threonine-protein kinase PAK 5 (PAK5, Homo sapiens, UniProt Q9P286)
Structure (SMILES),test,setting,quantity,value
O=C1NC(c2ccccn2)Sc2ccccc21 (centres unmarked),"cell-free assay, competition with immobilised ligand",1 µM,remaining binding,94%
CCCS(=O)(=O)Nc1ccc(F)c(C(=O)c2c[nH]c3ncc(-c4ccc(Cl)cc4)cc23)c1F,"enzyme activity, inhibitor",1 µM,inhibition,< 10%
COc1cc(Nc2cnc(C#N)c(O[C@H](C)CN(C)C)n2)ncc1-c1cnn(C)c1,"enzyme activity, inhibitor, radiometric",1 µM,remaining activity,93%
COc1ccc2cc(OCC3(C(=O)O)CN(C(=O)c4ccc(F)cc4)C3)ccc2c1,"cell-free assay, competition with immobilised ligand",1 µM,remaining binding,100%
CNC(=O)c1cc(Oc2ccc(NC(=O)Nc3ccc(Cl)c(C(F)(F)F)c3)cc2)ccn1,"enzyme activity, inhibitor",0.3 µM,inhibition,-18%
CN(C)C(=O)Cn1cc(-c2nc(C3(c4ccc(-c5cnc(N)nc5)cc4)CC3)no2)cn1,"cell-free assay, competition with immobilised ligand",1 µM,remaining binding,88%
CCN(CC)c1ccc(C2=NNC(=O)CC2C)cc1[N+](=O)[O-] (centres unmarked),"enzyme activity, inhibitor",10 µM,remaining activity,5%
COc1cc2ncnc(Nc3ccc(Oc4ccccc4)c(C)c3C)c2cc1OC,"enzyme activity, inhibitor",1 µM,inhibition,3%
CCN(CC)CCNC(=O)c1c(C)[nH]c(/C=C2\C(=O)Nc3ccc(F)cc32)c1C,"enzyme activity, inhibitor",0.3 µM,inhibition,-4%
Nc1nc(Nc2ccccc2)sc1C(=O)c1c(F)cccc1F,"enzyme activity, inhibitor",10 µM,remaining activity,66%
CC(C)(C)c1nc2c(s1)c1nc(N)ncc1c1ccc(NS(=O)(=O)c3c(F)cccc3F)c(F)c12,"enzyme activity, inhibitor, radiometric",1 µM,remaining activity,77%
Cc1cc(NC(=O)c2cccc3cc(-c4cccc5[nH]nc(N)c45)ccc23)ccc1F,"enzyme activity, inhibitor",0.1 µM,activity vs control,88%
Cc1cnc(NC2CCOCC2)nc1-n1cnc(C(=O)NC(CN)c2cc(F)cc(Cl)c2)c1 (centres unmarked),"enzyme activity, inhibitor, radiometric",1 µM,remaining activity,83%
COCCOc1nc(-c2ccc(Cl)nc2)nc2c1CN(C(=O)c1ncn3ccccc13)CC2,"cell-free assay, competition with immobilised ligand",0.1 µM,remaining binding,100%
O=C1NC(=O)c2cc(Nc3ccc(F)cc3)c(Nc3ccc(F)cc3)cc21,cell-free assay,0.5 µM,remaining signal,96.4%
CN(C)c1nccc(-c2cnc3ncccn23)n1,binding,1 µM,remaining binding,78%
CCS(=O)(=O)c1cc2cc(C[C@](O)(CC(C)(C)c3ccc(F)cc3C(N)=O)C(F)(F)F)[nH]c2cn1,"cell-free assay, competition with immobilised ligand",1 µM,remaining binding,100%
Cc1ccc(NC(=O)c2ccc(C)c(C(F)(F)F)c2)cc1C#Cc1nn(C2CCC(O)CC2)c2ncnc(N)c12 (centres unmarked),cell-free assay,10 µM,remaining signal,89%
O=C(Nc1cnn(-c2csc(C(=O)NC3COC3)c2)c1)Nc1c(F)cccc1Cl,"enzyme activity, inhibitor",5 µM,remaining activity,92.9%
N#CCCc1ccc2c(c1)-c1[nH]c3ccc([N+](=O)[O-])cc3c1CC(=O)N2,cell-free assay,0.5 µM,remaining signal,60.3%
Cn1c(=O)n(-c2ccc(C(C)(C)C#N)cc2)c2c3cc(-c4cnc5ccccc5c4)ccc3ncc21,"enzyme activity, inhibitor",10 µM,remaining activity,90%
O=C(Nc1cnn(-c2csc(C(=O)NC3COC3)c2)c1)Nc1ccccc1Cl,"enzyme activity, inhibitor",5 µM,remaining activity,92.1%
CC(C)(O)[C@H]1CC[C@H](Nc2ccc3ncc(-c4cccc(C(F)(F)F)c4)n3n2)CC1,"enzyme activity, inhibitor",1 µM,remaining activity,98.1%
Nc1c(C(=O)NCc2ccc(C(=O)NCCCC3CCCCC3)cc2)cnn1-c1ccccc1,"cell-free assay, competition with immobilised ligand",0.1 µM,remaining binding,100%
O=C1Nc2ccc(Cl)cc2C1=Cc1cc(Cl)c(O)c(Cl)c1,cell-free assay,0.5 µM,remaining signal,91.5%
Cc1noc([C@H]2C[C@@H](c3ccc(C(F)(F)F)cc3)CN(C(=O)N3CCS(=O)(=O)C3)C2)n1,"cell-free assay, competition with immobilised ligand",1 µM,remaining binding,100%
Nc1nc(NC2CCCCC2)sc1C(=O)c1ccccc1,"enzyme activity, inhibitor",10 µM,remaining activity,103%
CCC(=N\O)/C(C)=C/c1ccc(F)cc1,"cell-free assay, competition with immobilised ligand",1 µM,remaining binding,100%
FC(F)(F)Oc1cccc(-c2cnc3ccc(-c4ccncc4)nn23)c1,"enzyme activity, inhibitor, radiometric",1 µM,activity vs control,72%
